Assay results from publication PMC2933508 (Cancer research, 2010).
Where a SMILES comes first, the peptide text is derived from it. [ ]: non-standard residue; d: D form. The star is where a group is joined. NH(Colchicin-10-yl) = COc1cc2c(c(OC)c1OC)-c1ccc(N*)c(=O)cc1[C@@H](NC(C)=O)CC2; FITC = O=C1OC2(c3ccc(O)cc3Oc3cc(O)ccc32)c2ccc(NC(=S)*)cc21; hPhe = N[C@@H](CCc1ccccc1)C(=O)O; Cit = NC(=O)NCCC[C@H](N)C(=O)O; βAla = NCCC(=O)O

Columns and labels:
[1] = test system: HT1080 cells (MT1-MMP positive); assay: MTT chemosensitivity assay, HT1080 cells; format: cell-based, human; conditions: in vitro, MTT IC50 ratio
In short: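 HT1080 and MCF7 cells were grown in RPMI 1640 with 10% FBS, 1 mmol/L pyruvate and 2 mmol/L glutamine, at low passage. MTT assay: exposure to test conjugate (2.4 nmol/L–5 μmol/L), free metabolite (0.1 nmol/L–5 μmol/L) or DMSO for 24 or 96 h. Survival was read 96 h post-treatment and IC50 taken from survival curves; mean ± SD of 3 independent experiments.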

[2] = Pharmacokinetics and tissue distribution in HT1080 tumor-bearing mice; format: in vivo, mouse; conditions: ICT2552 10.2 mg kg−1 i.p., 4 h post-administration
In short: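 Mice bearing HT1080 tumours received i.p. test conjugate (150 mg kg⁻¹), free metabolite (10.2 mg kg⁻¹) or vehicle (10% DMSO/Arachis oil). Tumour, blood, liver, kidney, lung, heart and spleen were collected at set times. Plasma (5000 g, 10 min) was diluted 1:5 into methanol; tissues were snap-frozen and homogenized in ice-cold methanol. Supernatants went to LC-MS against agent-free plasma/tissue calibrators; 3 mice per time point.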

HT1080 tumors [3] = assay: Antitumor activity, HT1080 xenograft, single agent; format: in vivo, mouse
In short: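 Female Balb/c nude mice (6–8 wk) carried s.c. HT1080 xenograft fragments (2–3 mm³) and were randomized at ~32 mm³. They got a single i.p. dose of test conjugate (37.5, 50, 62.5 or 75 mg kg⁻¹) or molar-equivalent free metabolite (7.5–15 mg kg⁻¹). Caliper volume ((a²×b)/2, normalized to day 0) and body weight were recorded daily for up to 64 days. Growth delay was the time to tumor-volume doubling relative to control. Mann-Whitney U test.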

[4] = ICT2588 metabolism ex vivo in MCF7 xenograft homogenate; format: in vitro ADME; conditions: human, other tissue homogenate, pH 7.6
In short: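 Supernatants were run at 100 mg tissue per ml with test compound at 20 μmol/L final. Aliquots taken over 120 min were acetonitrile-precipitated and analysed by LC-MS: reverse-phase, 22.5–50% acetonitrile/0.05% TFA gradient over 30 min, parent quantified at 360 nm. Three independent experiments.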

HT1080 tumors [5] = assay: Vascular shutdown and tumor necrosis in HT1080 tumors; format: in vivo, mouse; conditions: 24 h after i.p. ICT2588 150 mg kg−1, HT1080 tumor-bearing mice, mean of 3 mice
In short: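 Mice bearing HT1080 tumours got i.p. test conjugate (150 mg kg⁻¹), free metabolite (10.2 mg kg⁻¹) or vehicle (10% DMSO/Arachis oil). Functional tumour vasculature and hemorrhagic necrosis were assessed 24 h later; mean of 3 mice ± standard error.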

MCF7 = assay: Intracellular fluorescence following treatment; format: cell-based, human; conditions: in vitro

Row | Compound | chemosensitivity of HT1080 cells relative to MCF7 cells [1] | concentration of ICT2552 in plasma [2] | concentration of ICT2552 in tumor versus liver tissue [2] | tumor growth delay (HT1080 tumors [3]; ICT2552 15 mg kg−1 single i.p. dose (equimolar to ICT2588 75 mg kg−1)) | antitumor response compared with ICT2588 at equimolar doses (HT1080 tumors [3]; ICT2552 7.5, 10, 12.5 and 15 mg kg−1 i.p.) | half-life [4] | increase in hemorrhagic necrosis (HT1080 tumors [5]) | tumor growth delay (HT1080 tumors [3]; ICT2588 75 mg kg−1 single i.p. dose, p<0.01) | loss in mouse bodyweight (maximum) (HT1080 tumors [3]; all doses of ICT2588 used (37.5-75 mg kg−1 i.p.), data not shown) | cell entry / intracellular fluorescence following treatment (MCF7)
1 | COc1cc2c(c(OC)c1OC)-c1ccc(N)c(=O)cc1[C@@H](NC(C)=O)CC2 [ICT2552, azademethylcolchicine] | equally cytotoxic to HT1080 and MCF7 cells | below the level of detection | not significantly different | 1.9 days | significantly lower antitumor response |  |  |  |  | 
2 | COc1cc2c(c(OC)c1OC)-c1ccc(NC(=O)[C@H](Cc3ccc(O)cc3)NC(=O)[C@H](CC(C)C)NC(=O)[C@H](Cc3ccc(O)cc3)NC(=O)[C@H](CCc3ccccc3)NC(=O)CNC(=O)[C@H](CCCNC(N)=O)NC(=O)[C@H](CO)NC(=O)[C@H](CCCNC(=N)N)NC(=O)CCNC(=S)Nc3ccc4c(c3)C(=O)OC43c4ccc(O)cc4Oc4cc(O)ccc43)c(=O)cc1[C@@H](NC(C)=O)CC2 [ICT2588] ({FITC-βAla}-RS[Cit]G[hPhe]YLY-{NH(Colchicin-10-yl)}; N-terminus and C-terminus assumed) | at least 10 fold |  |  |  |  | 33.1 min | 3 fold | 4.4 days | ≤ 6% | lack of observable intracellular fluorescence
